Here are results for 13 compounds from ChEMBL document CHEMBL1131113, “Design and synthesis of [2-(8,9-dioxo-2,6-diazabicyclo[5.2.0]non-1(7)-en-2-yl)-ethyl]phosphonic acid (EAA-090), a potent N-methyl-D-aspartate antagonist, via the use of 3-cyclobutene-1,2-dione as an achiral alpha-amino acid bioisostere” (J Med Chem, 1998).

Where only a bound is given, the exact number is not on record here.

Assay [1] has as its target Glutamate NMDA receptor. Briefly: Tested in vitro for antagonistic activity at N-methyl-D-aspartate glutamate receptor by measuring displacement of [3H]TCP from crude synaptic membrane preparations obtained from rat brain. The assay is classed as functional. The method in brief:
(§1)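 Same membranes incubated in triplicate 60 min at 25 °C with 2.5 nM [3H]TCP, 3 μM L-glutamate, 1 μM glycine, test drug. Nonspecific binding defined with 100 μM MK-801. Vacuum filtration on 0.1% PEI-pretreated filters, ice-cold buffer rinses, scintillation counting. IC50 with 95% confidence limits by nonlinear logistic regression over 5–10 concentrations.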

A further assay concerns Mus musculus. As to the kind of experiment: Effective dose against NMDA-induced lethality in mice on ip administration. The assay is classed as functional.
Assay [2] concerns the target Glutamate NMDA receptor. As to the kind of experiment: Displacement of [3H]CPP from rat brain synaptic membrane N-methyl-D-aspartate glutamate receptor. The method in brief: (§2)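 Crude synaptic membranes, thawed, washed once in Tris-HCl, resuspended at 0.3–0.5 mg protein/mL (Lowry). Affinity from displacement of [3H]CPP binding per Murphy's method.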
A general note: In a radioligand displacement assay an active substance lowers the binding of a labelled ligand.

Assay [3] concerns the target T1, Glutamate NMDA receptor (Rattus norvegicus) (UniProt P35439+Q00959+Q00960+Q00961+Q62645+Q8VHN2+Q9R1M7). Briefly: Tested in vitro at 10000 nM for binding affinity at N-methyl-D-aspartate glutamate receptor by measuring displacement of [3H]CPP from crude synaptic membrane preparations obtained from rat brain. The method in brief: as §2
In assay [4] the target is T1, Glutamate NMDA receptor (Rattus norvegicus). As to the kind of experiment: Tested in vitro at 100 uM for antagonistic activity at N-methyl-D-aspartate glutamate receptor by measuring displacement of [3H]TCP from crude synaptic membrane preparations obtained from rat brain. The assay is classed as functional. In outline:
as §1

The species entered for another assay is Rattus norvegicus. Briefly: Effect on infarct volume in the rat was determined by rat permanent focal ischemia model. The assay is classed as functional. In outline:
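Male Fisher-344 rats (290–310 g) under 2–4% isoflurane. Right common carotid occluded and distal MCA electrocoagulated transcranially, body temperature 37 ± 1 °C. Single iv bolus via tail vein (1 mL/kg, 10 mg/kg in 0.9% NaCl) 5 min post-occlusion. At 24 h, cresyl violet-stained 20 μm frozen sections at 400-μm intervals; infarct volume by image analysis; mean ± SE.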

As a reminder, the IC50 is the concentration that inhibits the measured activity by half. For orientation: ED50 means the dose at which the effect has come halfway, by size or by number of responders. Regarding `O=C1C2=NCCCN(C/C=C/P(=O)(O)O)C2=C1O`, the IC50 at Glutamate NMDA receptor [1] is over 100 µM; at Glutamate NMDA receptor [2], over 10 µM. Further, the ED50 in the assay with Mus musculus is over 5 mg/kg.
Regarding `O=C1C2=NCCN(CCP(=O)(O)O)C2=C1O`, the IC50 was found to be 29 µM on Glutamate NMDA receptor [1] and 0.092 µM on Glutamate NMDA receptor [2]. In the assay with Mus musculus, this compound had an ED50 of 6.1 mg/kg.
The compound `Nc1c(NCCP(=O)(O)O)c(=O)c1=O` returned an ED50 in the assay with Mus musculus of 29 mg/kg.
What is called inhibition is the relative decrease from the control value, in per cent. The compound `O=C1C2=NCCCN(CCc3nnn[nH]3)C2=C1O` gave an IC50 on Glutamate NMDA receptor [1] of over 100 µM. In the assay with Mus musculus, this compound came in with an ED50 of over 5 mg/kg. In assay [3], the inhibition worked out at 41%.
In the case of `O=C([O-])CN1CCCN=C2C(=O)C(O)=C21.[Na+]`, the ED50 in the assay on Mus musculus was over 20 mg/kg. The IC50 at Glutamate NMDA receptor [2] came to 0.55 µM. Further, the inhibition in assay [4] was determined as 64%.
Consider `O=c1c2c(c1=O)N(CCP(=O)(O)O)CCCN2` [PERZINFOTEL], for which the IC50 on Glutamate NMDA receptor [1] worked out at 7.6 µM; on Glutamate NMDA receptor [2], 0.03 µM. Moreover, it took a dose of 2.1 mg/kg to reach the 50% effect level with Mus musculus (ED50). This compound registered an Infarct volume in the assay filed under Rattus norvegicus of 43.2 mm**3.
As to `CC1(C)CN=C2C(=O)C(O)=C2N(CCP(=O)(O)O)C1`, the ED50 in the assay on Mus musculus amounted to 22 mg/kg. Moreover, at Glutamate NMDA receptor [2], the IC50 was 0.28 µM. Besides, the inhibition in assay [4] amounted to 59%.
Regarding `O=C1C(O)=C2/C1=N\CCCCN2CCP(=O)(O)O`, the IC50 was 36 µM at Glutamate NMDA receptor [1] and 0.049 µM at Glutamate NMDA receptor [2]. The same compound gave an ED50 in the assay on Mus musculus of over 3 mg/kg.
On to `O=C([O-])CCN1CCCN=C2C(=O)C(O)=C21.[Na+]`, for which the ED50 in the assay with Mus musculus was over 20 mg/kg. This compound yielded an IC50 at Glutamate NMDA receptor [2] of 0.34 µM. The inhibition in assay [4] was 53%.
In the case of `O=C(O)[C@@H]1C[C@H](CP(=O)(O)O)CCN1` (single isomer, unassigned) [SELFOTEL], the IC50 on Glutamate NMDA receptor [1] came out at 22 µM. In the assay with Mus musculus, this compound registered an ED50 of 1.5 mg/kg.
On to `O=C1C2=NCC(O)CN(CCP(=O)(O)O)C2=C1O` (configuration not stated), for which the IC50 on Glutamate NMDA receptor [1] was 10 µM; at Glutamate NMDA receptor [2], 0.019 µM. In the assay on Mus musculus, the ED50 was found to be 1.8 mg/kg.
Taken in the same sequence, the figures for `O=C1C2=NCCCN(Cc3nn[nH]n3)C2=C1O` were 18 µM, 0.038 µM and over 10 mg/kg.
On the same counts, the results for `O=C1C2=NCCCN(CCCP(=O)(O)O)C2=C1O` are over 100 µM, over 1 µM and over 10 mg/kg.
